Bounds are passed on as bounds.

For orientation: IC50 means the concentration that gives 50% inhibition.

Test system in one data set: not listed separately
In words: Cytotoxicity assay. The class given is cell-based. As to conditions: human, HeLa cells. Summed up: (§1)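 Where cells were clearly affected but the curve could not be fitted, the value was flagged. "n/a" marks no effect under the conditions tested.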
As to `CC(=O)Nc1ccc(-c2csc(Nc3cccc(Cl)c3)n2)cc1` [Compound 20], the IC50 at 72 h stood at 19 µM. That is a double-digit micromolar value.

Turning to `CC(=O)Nc1ccc(-c2csc(Nc3cccc(C)c3)n2)cc1` [Compound 15], the IC50 at 72 h worked out at 37 µM.

In turn, `CC(=O)Nc1ccc(-c2csc(Nc3ccccc3C)n2)cc1` [Compound 14] gave an IC50 at 72 h of 59 µM.

Compound `O=C(Nc1ccc(-c2csc(Nc3cccc(F)c3)n2)cc1)C1CC1` [Compound 13] came in with an IC50 at 72 h of 38 µM.

As to `CC(=O)Nc1ccc(-c2csc(Nc3ccccc3C(F)(F)F)n2)cc1` [Compound 17], 71 µM corresponded to half-maximal inhibition (IC50 at 72 h).

Consider `CC(=O)Nc1ccc(-c2csc(Nc3ccccc3)n2)cc1` [Compound 4], for which the IC50 at 72 h was 48 µM. This IC50 at 72 h and that of the compound before are within 1.5-fold of each other.

`COc1cccc(Nc2nc(-c3ccc(NC(C)=O)cc3)cs2)c1` [Compound 22] displayed an IC50 at 72 h of 43 µM.

With `CC(=O)Nc1ccc(-c2csc(Nc3ccc(F)cc3)n2)cc1` [Compound 10], the IC50 at 72 h was > 80 µM.

Consider `CCC(=O)Nc1ccc(-c2csc(Nc3cccc(F)c3)n2)cc1` [Compound 11, N-[4-[2-(3-fluoroanilino)thiazol-4-yl]phenyl]propanamide], for which the midpoint of inhibition, the IC50 at 72 h, lay at 38 µM.

As for `CC(=O)Nc1ccc(-c2csc(Nc3ccccc3F)n2)cc1` [Compound 8], the IC50 at 72 h was > 80 µM.

Compound `CC(C)C(=O)Nc1ccc(-c2csc(Nc3cccc(F)c3)n2)cc1` [Compound 12] displayed an IC50 at 72 h of 34 µM. This counts as double-digit micromolar.

`CC(=O)Nc1ccc(-c2csc(Nc3cccc(O)c3)n2)cc1` [Compound 21] showed an IC50 at 72 h of 50 µM.

The test system of the next data set is HeLa cells. The data set is described as follows: Cytotoxicity assay. The class given is cell-based. As to conditions: under the conditions used. Summed up: as §1
For the compound `CC(=O)Nc1ccc(-c2csc(Nc3ccc(C(F)(F)F)cc3)n2)cc1` [Compound 19], the “cytotoxicity (in words)” value was “abrogated activity”.

Take `CC(=O)Nc1ccc(-c2csc(NC(=O)c3ccccc3)n2)cc1` [Compound 6]: the “cytotoxicity (in words)” value is “not cytotoxic”.
